From ChEMBL document CHEMBL4725242, “Discovery of GS-9688 (Selgantolimod) as a Potent and Selective Oral Toll-Like Receptor 8 Agonist for the Treatment of Chronic Hepatitis B” (J Med Chem, 2020)

Columns and labels:
[1] = molecular target: T1, Toll-like receptor 7 (Homo sapiens, UniProt Q9NYK1); experiment: Agonist activity at TLR7 in human cryopreserved PBMC assessed as induction of IFNalpha production measured after 24 hrs
T1 sequence (Q9NYK1 whole entry): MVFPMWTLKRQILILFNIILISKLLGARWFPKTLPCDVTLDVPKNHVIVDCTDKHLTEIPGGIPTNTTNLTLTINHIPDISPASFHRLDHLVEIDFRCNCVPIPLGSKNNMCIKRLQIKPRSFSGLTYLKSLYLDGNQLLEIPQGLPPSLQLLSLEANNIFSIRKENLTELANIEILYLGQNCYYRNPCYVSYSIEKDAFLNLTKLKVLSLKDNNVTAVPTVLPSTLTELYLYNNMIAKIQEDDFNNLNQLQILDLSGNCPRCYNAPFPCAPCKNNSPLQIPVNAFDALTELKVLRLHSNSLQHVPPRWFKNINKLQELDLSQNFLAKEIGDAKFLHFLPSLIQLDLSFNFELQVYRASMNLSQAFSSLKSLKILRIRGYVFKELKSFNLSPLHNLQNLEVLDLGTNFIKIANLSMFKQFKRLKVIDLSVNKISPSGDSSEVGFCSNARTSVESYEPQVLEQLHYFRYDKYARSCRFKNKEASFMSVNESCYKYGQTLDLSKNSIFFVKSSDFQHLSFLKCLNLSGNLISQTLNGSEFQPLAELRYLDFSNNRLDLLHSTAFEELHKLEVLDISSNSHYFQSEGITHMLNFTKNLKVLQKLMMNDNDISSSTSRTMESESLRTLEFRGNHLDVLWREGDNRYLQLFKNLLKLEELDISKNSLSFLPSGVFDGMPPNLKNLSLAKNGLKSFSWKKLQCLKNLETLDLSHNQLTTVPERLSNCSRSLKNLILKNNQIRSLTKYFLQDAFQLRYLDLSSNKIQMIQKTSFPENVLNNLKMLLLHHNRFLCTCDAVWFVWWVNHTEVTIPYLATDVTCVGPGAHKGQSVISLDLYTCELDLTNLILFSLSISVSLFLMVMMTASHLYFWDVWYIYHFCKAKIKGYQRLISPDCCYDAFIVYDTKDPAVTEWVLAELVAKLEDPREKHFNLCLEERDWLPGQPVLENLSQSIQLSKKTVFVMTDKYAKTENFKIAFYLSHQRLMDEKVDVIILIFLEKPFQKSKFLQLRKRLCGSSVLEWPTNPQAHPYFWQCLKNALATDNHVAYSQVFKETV
How it was run: (§1)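 Cryopreserved healthy-donor human PBMC, recovered 2 h at 37°C/5% CO2, then 100k cells/well in RPMI/10% FBS exposed 24 h at 37°C to a 10-point half-log dilution series (0.5% final DMSO). Supernatant IFNα-2a quantified by MSD electrochemiluminescence immunoassay. For the ratio, divided by the IL-12p40 EC50 from the same PBMC screen.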

[2] = molecular target: T2, Toll-like receptor 8 (Homo sapiens, UniProt Q9NR97); experiment: Agonist activity at TLR8 in human cryopreserved PBMC assessed as induction of IL-12p40 production measured after 24 hrs
T2 sequence (Q9NR97 whole entry): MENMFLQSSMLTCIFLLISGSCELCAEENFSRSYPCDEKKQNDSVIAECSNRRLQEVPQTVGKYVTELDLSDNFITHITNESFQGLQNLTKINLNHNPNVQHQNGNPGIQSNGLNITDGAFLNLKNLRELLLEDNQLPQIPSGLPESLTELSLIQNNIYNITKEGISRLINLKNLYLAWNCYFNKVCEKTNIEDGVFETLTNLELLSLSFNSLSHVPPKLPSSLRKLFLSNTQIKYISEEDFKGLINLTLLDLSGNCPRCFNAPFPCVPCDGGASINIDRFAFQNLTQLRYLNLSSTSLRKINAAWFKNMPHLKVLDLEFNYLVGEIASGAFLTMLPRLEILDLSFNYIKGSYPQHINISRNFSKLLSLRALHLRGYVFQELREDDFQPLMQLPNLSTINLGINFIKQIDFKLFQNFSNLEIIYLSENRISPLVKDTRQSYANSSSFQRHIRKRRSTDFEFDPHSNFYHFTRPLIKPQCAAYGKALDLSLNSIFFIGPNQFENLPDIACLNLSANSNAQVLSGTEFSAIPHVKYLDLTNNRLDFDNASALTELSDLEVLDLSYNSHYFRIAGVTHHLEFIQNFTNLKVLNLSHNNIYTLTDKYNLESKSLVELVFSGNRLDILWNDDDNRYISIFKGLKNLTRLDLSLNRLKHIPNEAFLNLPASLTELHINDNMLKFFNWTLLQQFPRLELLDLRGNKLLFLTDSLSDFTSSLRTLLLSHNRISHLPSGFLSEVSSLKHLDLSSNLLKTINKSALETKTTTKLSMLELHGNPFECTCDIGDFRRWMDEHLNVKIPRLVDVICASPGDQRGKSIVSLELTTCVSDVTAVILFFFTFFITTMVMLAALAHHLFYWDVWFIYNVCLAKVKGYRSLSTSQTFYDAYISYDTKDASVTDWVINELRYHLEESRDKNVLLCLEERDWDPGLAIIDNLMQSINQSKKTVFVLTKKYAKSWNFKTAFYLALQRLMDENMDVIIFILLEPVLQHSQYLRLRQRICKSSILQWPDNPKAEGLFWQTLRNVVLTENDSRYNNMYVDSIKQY

[3] = Dissociation constant, pKa of the compound; assay type: physicochemical
[4] = Cytotoxicity against human MT4 cells assessed as reduction in cell viability measured after 4 to 5 days by celltiter-glo assay; assay type: cell-based; settings: time 4-5 day
[5] = Selectivity index, ratio of CC50 for human MT4 cells to EC50 for TLR8 in human cryopreserved PBMC assessed as induction of IL-12p40 production
[6] = Apparent permeability across apical to basolateral side in human Caco2 cells measured after 1 to 2 hrs by LC-MS/MS analysis; settings: Caco-2
[7] = Drug metabolism in human hepatocytes assessed as core oxidation; assay type: ADME, cell-based, Hepatocyte
[8] = Clearance in dog hepatic microsomes at 2 uM measured up to 60 mins in presence of NADPH generating system by LC-MS/MS analysis; assay type: ADME, Canis lupus familiaris, Microsome; settings: liver microsomes
[9] = Clearance in cynomolgus monkey hepatic microsomes at 2 uM measured up to 60 mins in presence of NADPH generating system by LC-MS/MS analysis; assay type: ADME, Macaca fascicularis, Microsome; settings: liver microsomes
[10] = Clearance in human hepatic microsomes at 2 uM measured up to 60 mins in presence of NADPH generating system by LC-MS/MS analysis; assay type: ADME, Microsome; settings: liver microsomes
[11] = Apparent permeability across basolateral to apical side in human Caco2 cells measured after 1 to 2 hrs by LC-MS/MS analysis; settings: Caco-2
[12] = Clearance in rat hepatic microsomes at 2 uM measured up to 60 mins in presence of NADPH generating system by LC-MS/MS analysis; assay type: ADME, Microsome; settings: liver microsomes
[13] = species: Homo sapiens; experiment: Selectivity ratio of EC50 for TLR7 in human cryopreserved PBMC assessed as induction of IFNalpha production to EC50 for TLR8 in human cryopreserved PBMC assessed as induction of IL-12p40 production
How it was run: as §1, with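 “immunoassay. Normalized to 10 µM GS-9620 positive and DMSO negative controls; EC50 from 4-parameter logistic fit.” for “immunoassay.”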

Row | EC50 [1] [µM] | EC50 [2] [µM] | SMILES | CC50 [4] [µM] | further results
1 | > 50 | 1.84 | CCCC[C@H](CO)Nc1nc(N)nc2ccccc12 |  | pKa [3]: 8.2
2 | > 50 | > 50 | CCCC[C@](C)(CO[C@@H]1O[C@H](C(=O)O)[C@@H](O)[C@H](O)[C@H]1O)Nc1nc(N)nc2cc(F)cnc12 | > 50 | 
3 | > 30 | 1.3 | CCCN(CCC)C(=O)C1=Cc2ccc(-c3ccc(C(=O)N4CCCC4)cc3)cc2N=C(N)C1 [MOTOLIMOD] |  | 
4 | > 50 | 4.3 | CCCC[C@H](CCO)Nc1nc(N)nc2cccnc12 |  | 
5 | > 50 | > 50 | CCCC[C@@H](Nc1nc(N)nc2cccnc12)C(=O)O |  | 
6 | > 50 | 2.4 | CCC[C@](C)(CO)Nc1nc(N)nc2cccnc12 | > 50 | Ratio CC50/EC50 [5]: >21
7 | > 50 | > 50 | CCCC[C@H](CO)Nc1cc(N)nc2ccccc12 |  | 
8 | > 50 | 0.79 | CCCC[C@H](CO)Nc1nc(N)nc2cccnc12 | 7.8 | pKa [3]: 6.8; Ratio CC50/EC50 [5]: 10
9 | > 50 | 36 | CCCC[C@@H](Nc1nc(N)nc2cccnc12)C(N)=O |  | 
10 | > 50 | 3.3 | CCCC[C@@](C)(CO)Nc1nc(N)nc2cc(F)cnc12 | 0.79 | Ratio CC50/EC50 [5]: 0.2
11 | 20 | 0.58 | CCCCC[C@](C)(CO)Nc1nc(N)nc2cccnc12 | 17 | Ratio CC50/EC50 [5]: 29
12 | > 50 | > 50 | CCCC[C@@](C)(Nc1nc(N)nc2cc(F)cnc12)C(=O)O | > 50 | 
13 | 5.1 | 3.1 | CCCC(C)Nc1nc(N)nc2cccnc12 (stereo unspecified) |  | 
14 | 0.57 | 0.71 | CCCC[C@@H](CO)Nc1nc(N)nc2ccccc12 |  | 
15 | 15 | 0.17 | CCCC[C@](C)(CO)Nc1nc(N)nc2cccnc12 | 31 | Papp A→B [6]: 29 ×10⁻⁶ cm/s; Drug metabolism [7]: Metabolite_Detected; CLhep predicted at 2 µM [8]: 23.3 mL/min/kg; CLhep predicted at 2 µM [9]: 21.7 mL/min/kg; CLhep predicted at 2 µM [10]: 13.3 mL/min/kg; Papp B→A [11]: 29 ×10⁻⁶ cm/s; Ratio CC50/EC50 [5]: 182; CLhep predicted at 2 µM [12]: 58.3 mL/min/kg; Ratio EC50 [13]: > 80
16 | > 50 | > 50 | CCCCC(CO)(CCCC)Nc1nc(N)nc2cccnc12 | 38 | 
17 | > 50 | > 50 | C[C@](CO)(CCCCO)Nc1nc(N)nc2cc(F)cnc12 | > 50 | 
18 | > 50 | > 50 | CCCCOc1nc(N)nc2cccnc12 |  | 
19 | > 50 | 19 | CCC[C@H](CO)Nc1nc(N)nc2cccnc12 |  | 
20 | > 50 | > 50 | CCCC[C@@H](Nc1nc(N)nc2cccnc12)C(=O)NC |  | 
21 | 2 | 0.43 | CCC[C@@H](CO)Nc1nc(N)nc2cccnc12 |  | 
22 | > 20 | 3.33 | CCCCC[C@H](CO)Nc1nc(N)nc2cccnc12 |  | 
23 | 2.2 | 1.9 | CCCCNc1nc(N)nc2cccnc12 |  | 
24 | 7.9 | 2.4 | CCCC[C@@](C)(CO)Nc1nc(N)nc2cccnc12 | 26 | Papp A→B [6]: 32 ×10⁻⁶ cm/s; Drug metabolism [7]: Metabolite_Detected; CLhep predicted at 2 µM [8]: 25 mL/min/kg; CLhep predicted at 2 µM [9]: 23.3 mL/min/kg; CLhep predicted at 2 µM [10]: 13.3 mL/min/kg; Papp B→A [11]: 31 ×10⁻⁶ cm/s; Ratio CC50/EC50 [5]: 11; CLhep predicted at 2 µM [12]: 58.3 mL/min/kg
25 | > 50 | > 50 | CCCC[C@@H](CO)Nc1cc(N)nc2ccccc12 |  | 
26 | > 50 | 0.16 | CCCC[C@](C)(CO)Nc1nc(N)nc2cc(C)cnc12 | 23 | Papp A→B [6]: 31 ×10⁻⁶ cm/s; CLhep predicted at 2 µM [8]: 18.3 mL/min/kg; CLhep predicted at 2 µM [9]: 25 mL/min/kg; pKa [3]: 7.1; CLhep predicted at 2 µM [10]: 8.33 mL/min/kg; Papp B→A [11]: 29 ×10⁻⁶ cm/s; Ratio CC50/EC50 [5]: 144; CLhep predicted at 2 µM [12]: 63.3 mL/min/kg; Ratio EC50 [13]: > 185
27 | > 42 | 0.27 | CCCC[C@](C)(CO)Nc1nc(N)nc2cc(Cl)cnc12 | 22 | CLhep predicted at 2 µM [8]: 30 mL/min/kg; CLhep predicted at 2 µM [9]: 23.3 mL/min/kg; pKa [3]: 6.4; CLhep predicted at 2 µM [10]: 16.7 mL/min/kg; CLhep predicted at 2 µM [12]: 56.7 mL/min/kg
28 | > 50 | 25 | CCCC[C@H](CN)Nc1nc(N)nc2cccnc12 |  | 
29 | 0.91 | 0.42 | CCCC[C@@H](CO)Nc1nc(N)nc2cccnc12 |  | 
30 | > 50 | 10 | CCCCCC[C@](C)(CO)Nc1nc(N)nc2cccnc12 | 3.6 | Ratio CC50/EC50 [5]: 0.4
